Experimental data reported in ChEMBL document CHEMBL2311385, “Enhancing macrocyclic diterpenes as multidrug-resistance reversers: structure-activity studies on jolkinol D derivatives” (J Med Chem, 2013).
One block for each compound: values may come before it.

Assays:
[1] = target: T1, ATP-dependent translocase ABCB1 (Homo sapiens, UniProt P08183); assay: Inhibition of human Pgp expressed in mouse L5178Y cells assessed as potentiation of doxorubicin-induced cytotoxicity after 48 hrs by MTT assay; format: cell-based
Summary of the method: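 Checkerboard combination with doxorubicin (14.7–0.1 μM) across one axis and 2-fold dilutions of modifier on the other, at a fixed drug ratio. MDR L5178Y cells seeded at 2 × 10^5 cells/mL and incubated 48 h, growth read by MTT. Combination index from the Chou–Talalay median-effect equation at 50% inhibition, using the best combination ratio. CI <1 synergy, =1 additivity, >1 antagonism.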

[2] = target: T1, ATP-dependent translocase ABCB1; assay: Inhibition of human Pgp-mediated rhodamine 123 efflux expressed in mouse L5178Y cells assessed as fluorescence activity ratio at 20 uM after 10 mins by flow cytometric analysis; format: cell-based
Summary of the method: (§1)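 PAR and MDR L5178Y cells at 2 × 10^6 cells/mL in serum-free McCoy's 5A, compound at 2 or 20 μM. Verapamil 22 μM as positive control, DMSO 2% as solvent control. After 10 min at room temperature, rhodamine-123 added (5.2 μM final) for 20 min at 37 °C. Cells washed twice, resuspended in PBS, and mean FL-1 of 20 000 cells read by flow cytometry. FAR = (MDR treated/untreated)/(PAR treated/untreated).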

[3] = target: T1, ATP-dependent translocase ABCB1; assay: Inhibition of human Pgp-mediated rhodamine 123 efflux expressed in mouse L5178Y cells assessed as fluorescence activity ratio at 2 uM after 10 mins by flow cytometric analysis; format: cell-based; summary of the method: as §1
L5178Y [4] = assay: Cytotoxicity against chemoresistant mouse L5178Y cells expressing human MDR1 gene after 72 hrs by MTT assay; format: ADME, cell-based
Summary of the method: (§2)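 L5178Y parental and human MDR1-transfected mouse T-cell lymphoma cells grown in McCoy's 5A with 10% heat-inactivated horse serum at 37 °C, 5% CO2. Cells seeded at 1 × 10^5/mL and given 2-fold serial dilutions in duplicate wells for 72 h. MTT added for 4 h, then SDS overnight, OD 550 nm (ref 630). IC50 from curve fitting over three independent experiments. Selectivity index = IC50(PAR)/IC50(MDR).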

L5178Y [5] = assay: Cytotoxicity against chemosensitive mouse L5178Y cells after 72 hrs by MTT assay; format: cell-based; summary of the method: as §2
[6] = tested on: P-glycoprotein 1 / MDR1 (Homo sapiens); assay: Selectivity index, ratio of IC50 for chemosensitive mouse L5178Y cells to IC50 for chemoresistant mouse L5178Y cells expressing human MDR1 gene
[7] = target: T1, ATP-dependent translocase ABCB1; assay: Inhibition of human Pgp-mediated rhodamine 123 efflux expressed in mouse L5178Y cells assessed as reversal of chemoresistance after 10 mins by flow cytometric analysis; format: cell-based
Summary of the method: (§3)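 MDR L5178Y cells preincubated 10 min with compound, then loaded with rhodamine-123 (5.2 μM final) for 20 min at 37 °C and read by flow cytometry. The percentage of cells reverted to a chemosensitive phenotype was obtained by Overton cumulative histogram subtraction, channel by channel.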

L5178Y [8] = assay: Toxicity against chemoresistant mouse L5178Y cells expressing human MDR1 gene at >40 uM after 10 mins by flow cytometric analysis; format: cell-based
Summary of the method: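 Toxicity during the rhodamine-123 accumulation assay, tested at 2, 20, 40 and 80 μM, was judged from shifts in flow-cytometric forward scatter and side scatter.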

P-gp (ABCB1) = P-gp (ABCB1) (Homo sapiens, UniProt P08183); assay: Inhibition of human Pgp expressed in mouse L5178Y cells assessed as reversal of chemoresistance at 20 uM after 10 mins by flow cytometric analysis; format: cell-based; summary of the method: as §3
Sequence of P-gp (ABCB1) (P08183 whole entry): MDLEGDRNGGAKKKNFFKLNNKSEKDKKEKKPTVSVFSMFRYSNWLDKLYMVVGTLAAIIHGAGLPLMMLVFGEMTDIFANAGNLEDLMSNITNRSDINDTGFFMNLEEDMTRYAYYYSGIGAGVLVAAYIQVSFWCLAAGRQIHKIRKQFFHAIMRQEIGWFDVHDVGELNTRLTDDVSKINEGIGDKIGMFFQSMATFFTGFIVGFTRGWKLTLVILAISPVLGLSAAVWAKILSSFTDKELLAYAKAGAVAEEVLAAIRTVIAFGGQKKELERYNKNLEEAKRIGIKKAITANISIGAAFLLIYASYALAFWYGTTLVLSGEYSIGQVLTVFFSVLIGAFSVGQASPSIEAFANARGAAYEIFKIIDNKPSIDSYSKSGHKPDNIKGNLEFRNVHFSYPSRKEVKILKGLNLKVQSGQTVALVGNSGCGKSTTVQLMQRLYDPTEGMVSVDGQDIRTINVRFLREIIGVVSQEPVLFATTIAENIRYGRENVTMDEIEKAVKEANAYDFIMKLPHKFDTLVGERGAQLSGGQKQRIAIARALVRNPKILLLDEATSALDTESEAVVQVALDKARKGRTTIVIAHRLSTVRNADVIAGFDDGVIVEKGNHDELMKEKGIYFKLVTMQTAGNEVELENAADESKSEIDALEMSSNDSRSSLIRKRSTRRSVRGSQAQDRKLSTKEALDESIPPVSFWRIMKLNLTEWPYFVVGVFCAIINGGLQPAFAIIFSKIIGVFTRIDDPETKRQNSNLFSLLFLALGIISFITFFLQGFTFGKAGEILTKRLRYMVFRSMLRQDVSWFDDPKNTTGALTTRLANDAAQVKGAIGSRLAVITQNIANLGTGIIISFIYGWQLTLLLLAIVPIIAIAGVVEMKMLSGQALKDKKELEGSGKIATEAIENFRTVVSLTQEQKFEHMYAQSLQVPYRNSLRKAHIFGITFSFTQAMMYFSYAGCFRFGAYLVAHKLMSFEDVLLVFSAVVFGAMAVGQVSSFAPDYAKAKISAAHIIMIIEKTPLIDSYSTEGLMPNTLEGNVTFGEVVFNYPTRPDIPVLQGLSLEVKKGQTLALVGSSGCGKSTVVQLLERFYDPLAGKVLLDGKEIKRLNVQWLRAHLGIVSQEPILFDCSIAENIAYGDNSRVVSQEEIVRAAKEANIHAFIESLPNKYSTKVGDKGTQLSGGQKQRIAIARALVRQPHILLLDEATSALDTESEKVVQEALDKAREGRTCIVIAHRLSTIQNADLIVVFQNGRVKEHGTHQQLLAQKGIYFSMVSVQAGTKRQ

T1 sequence (P08183 whole entry): as above

Ratio [2]: 33.76
Ratio [3]: 1.16
Structure (SMILES): CC(=O)O[C@H]1[C@@H](C)C[C@]2(OC(C)=O)C(=O)/C(C)=C/[C@@H]3[C@H](CC/C(C)=C/[C@@H]12)C3(C)C [JOLKINOATE A]
CI [1]: 0.18
IC50 (L5178Y [4]): 60.4 µM
IC50 (L5178Y [5]): 38.2 µM
selectivity ratio [6]: 0.6

Ratio [2]: 56.88
inhibition (INH) [7]: Dose-dependent effect
Ratio [3]: 21.11
Structure (SMILES): CC(=O)O[C@]12C[C@H](C)[C@H](OC(=O)c3ccc(C)cc3)[C@@H]1/C=C(\C)CC[C@H]1[C@@H](/C=C(\C)C2=O)C1(C)C [JOLKINOATE J]
CI [1]: 0.26
IC50 (L5178Y [4]): 45.1 µM
IC50 (L5178Y [5]): 41.2 µM
selectivity ratio [6]: 0.9

Ratio [2]: 0.92
Ratio [3]: 0.79
Structure (SMILES): CC(=O)O[C@]12C[C@H](C)[C@H](O)[C@@H]1/C=C(\C)CC[C@H]1[C@@H](/C=C(\C)C2=O)C1(C)C [JOLKINOL D]
CI [1]: 0.26
IC50 (L5178Y [4]): 99.7 µM
IC50 (L5178Y [5]): 89.9 µM
selectivity ratio [6]: 0.9

Ratio [2]: 28.66
Ratio [3]: 9.32
Structure (SMILES): CC(=O)O[C@]12C[C@H](C)[C@H](OC(=O)c3cccc(C(F)(F)F)c3)[C@@H]1/C=C(\C)CC[C@H]1[C@@H](/C=C(\C)C2=O)C1(C)C [JOLKINOATE L]
CI [1]: 0.27
IC50 (L5178Y [4]): 52.6 µM
IC50 (L5178Y [5]): 44 µM
selectivity ratio [6]: 0.8

inhibition at 10 min, 20 µM (P-gp (ABCB1)): 95%
Ratio [2]: 109.17
inhibition (INH) [7]: Dose-dependent effect
Ratio [3]: 28.09
Structure (SMILES): COc1ccc(C(=O)O[C@H]2[C@@H](C)C[C@]3(OC(C)=O)C(=O)/C(C)=C/[C@@H]4[C@H](CC/C(C)=C/[C@@H]23)C4(C)C)cc1 [JOLKINOATE K]
CI [1]: 0.3
IC50 (L5178Y [4]): 32.7 µM
IC50 (L5178Y [5]): 21.7 µM
selectivity ratio [6]: 0.7

Ratio [2]: 52.77
inhibition (INH) [7]: Dose-dependent effect
Ratio [3]: 16.06
Structure (SMILES): CC(=O)O[C@]12C[C@H](C)[C@H](OS(=O)(=O)c3ccccc3)[C@@H]1/C=C(\C)CC[C@H]1[C@@H](/C=C(\C)C2=O)C1(C)C [JOLKINOATE M]
CI [1]: 0.21
IC50 (L5178Y [4]): 15 µM
IC50 (L5178Y [5]): 12.1 µM
selectivity ratio [6]: 0.8

inhibition at 10 min, 20 µM (P-gp (ABCB1)): 70.2%
Ratio [2]: 84.22
inhibition (INH) [7]: Dose-dependent effect
Ratio [3]: 24.15
Structure (SMILES): CC(=O)O[C@]12C[C@H](C)[C@H](OC(=O)c3ccccc3)[C@@H]1/C=C(\C)CC[C@H]1[C@@H](/C=C(\C)C2=O)C1(C)C [JOLKINOATE I]
CI [1]: 0.35
IC50 (L5178Y [4]): 33.1 µM
IC50 (L5178Y [5]): 34.7 µM
selectivity ratio [6]: 1

Further lines, the compound ahead of its results:

Structure (SMILES): CCCCCCCCCCCC(=O)O[C@H]1[C@@H](C)C[C@]2(OC(C)=O)C(=O)/C(C)=C/[C@@H]3[C@H](CC/C(C)=C/[C@@H]12)C3(C)C [JOLKINOATE D]
CI [1]: 2.02
Ratio [2]: 25.69
Ratio [3]: 1.74
IC50 (L5178Y [4]): 60.3 µM
IC50 (L5178Y [5]): 38.7 µM
selectivity ratio [6]: 0.6

Structure (SMILES): CCC(CC)C(=O)O[C@H]1[C@@H](C)C[C@]2(OC(C)=O)C(=O)/C(C)=C/[C@@H]3[C@H](CC/C(C)=C/[C@@H]12)C3(C)C [JOLKINOATE F]
CI [1]: 0.25
Activity (L5178Y [8]): Toxic
Ratio [2]: 77.25
Ratio [3]: 4.99
IC50 (L5178Y [4]): 14.7 µM
IC50 (L5178Y [5]): 14.3 µM
selectivity ratio [6]: 1

Structure (SMILES): CCCCC(CC)C(=O)O[C@H]1[C@@H](C)C[C@]2(OC(C)=O)C(=O)/C(C)=C/[C@@H]3[C@H](CC/C(C)=C/[C@@H]12)C3(C)C (stereo not given in full) [JOLKINOATE G]
CI [1]: 0.31
Activity (L5178Y [8]): Toxic
Ratio [2]: 52.66
Ratio [3]: 10.55
IC50 (L5178Y [4]): 48.9 µM
IC50 (L5178Y [5]): 20.6 µM
selectivity ratio [6]: 0.4

Structure (SMILES): CCCC(=O)O[C@H]1[C@@H](C)C[C@]2(OC(C)=O)C(=O)/C(C)=C/[C@@H]3[C@H](CC/C(C)=C/[C@@H]12)C3(C)C [JOLKINOATE C]
CI [1]: 0.39
Activity (L5178Y [8]): Toxic
Ratio [2]: 107.89
Ratio [3]: 5.15
IC50 (L5178Y [4]): 26.8 µM
IC50 (L5178Y [5]): 24 µM
selectivity ratio [6]: 0.9

Structure (SMILES): CCCC(C)C(=O)O[C@H]1[C@@H](C)C[C@]2(OC(C)=O)C(=O)/C(C)=C/[C@@H]3[C@H](CC/C(C)=C/[C@@H]12)C3(C)C (stereo not given in full) [JOLKINOATE E]
CI [1]: 0.23
Activity (L5178Y [8]): Toxic
Ratio [2]: 12.13
Ratio [3]: 7.14
IC50 (L5178Y [4]): 18.8 µM
IC50 (L5178Y [5]): 17.2 µM
selectivity ratio [6]: 0.9

Structure (SMILES): CCC(=O)O[C@H]1[C@@H](C)C[C@]2(OC(C)=O)C(=O)/C(C)=C/[C@@H]3[C@H](CC/C(C)=C/[C@@H]12)C3(C)C [JOLKINOATE B]
CI [1]: 0.34
Activity (L5178Y [8]): Toxic
Ratio [2]: 30.64
Ratio [3]: 2.95
IC50 (L5178Y [4]): 22.2 µM
IC50 (L5178Y [5]): 18.3 µM
selectivity ratio [6]: 0.8

Structure (SMILES): C/C1=C\[C@H]2[C@@H](O)[C@@H](C)C[C@]2(O)C(=O)/C(C)=C/[C@@H]2[C@H](CC1)C2(C)C [JOLKINODIOL]
CI [1]: 0.65
Ratio [2]: 3.38
Ratio [3]: 0.84
IC50 (L5178Y [4]): 48.9 µM
IC50 (L5178Y [5]): 36.4 µM
selectivity ratio [6]: 0.7
